From ChEMBL document CHEMBL3627648, “Synthesis and biochemical evaluation of benzoylbenzophenone thiosemicarbazone analogues as potent and selective inhibitors of cathepsin L” (Bioorg Med Chem, 2015)
Calls of active or inactive are those of the source. The rule behind the calls is not given here.

Experiments:
Cathepsin B = Cathepsin B (Homo sapiens, UniProt P07858); test: Inhibition of human liver cathepsin B using Z-RR-AMC as substrate after 5 mins by fluorescence assay
Outline: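 Human liver cathepsin B (1 nM) was pre-incubated 5 min at 37 °C with inhibitor (final 10 µM to 10 pM). Substrate was 60 µM Z-RR-AMC in 120 mM sodium potassium phosphate pH 6.0 with 1 mM EDTA, 3 mM DTT, 0.01% Brij 35 and 2% DMSO. AMC fluorescence (ex 355/em 460 nm) was read for 5 min at 37 °C.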

Procathepsin L [1] = molecular target: T1, Procathepsin L (Homo sapiens, UniProt P07711); test: Inhibition of human liver cathepsin L using Z-FR-AMC as substrate measured every 15 sec for 5 mins by fluorescence assay
Target sequence in this assay (P07711 whole entry): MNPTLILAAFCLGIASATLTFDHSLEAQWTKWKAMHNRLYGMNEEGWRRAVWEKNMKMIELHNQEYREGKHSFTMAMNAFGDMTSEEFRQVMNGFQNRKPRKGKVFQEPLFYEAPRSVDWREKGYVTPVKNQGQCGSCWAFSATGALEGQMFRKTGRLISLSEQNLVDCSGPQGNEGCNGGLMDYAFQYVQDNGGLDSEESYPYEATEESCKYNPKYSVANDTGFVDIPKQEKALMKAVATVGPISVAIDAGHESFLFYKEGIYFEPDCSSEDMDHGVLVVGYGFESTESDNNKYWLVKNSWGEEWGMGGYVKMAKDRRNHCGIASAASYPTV

MDA-MB-231 [2] = test: Antiinvasive activity in human MDA-MB-231 cells at 10 uM after 24 hrs by inverted microscopic analysis; type: functional; settings: MDA-MB-231, 24 h
Outline: (§1)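 MDA-MB-231 cells at 80% confluence, 50,000 per Matrigel-coated insert (8 µm PET membrane) in DMEM with 10 or 25 µM compound and 2% DMSO. The lower chamber held DMEM with 10% FBS as chemoattractant. After 24 h at 37 °C in 5% CO2, invaded cells were methanol-fixed, Diff-stained and counted by hand in ten fields at 40x. Values were normalised to the 2% DMSO vehicle; triplicate.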

HUVEC = test: Cytotoxicity against HUVEC cells after 48 hrs by SRB assay; type: cell-based; settings: human
Outline: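 SRB growth assay: HUVECs (pooled donors, passage ≤5) plated at 9,000 cells/well for 24 h, then exposed to ten-fold serial dilutions for 48 h. Cells were TCA-fixed and stained with 0.4% SRB, and absorbance read at 540 nm normalised to 630 nm.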

MDA-MB-231 [3] = test: Antiinvasive activity in human MDA-MB-231 cells at 25 uM after 24 hrs by inverted microscopic analysis; type: functional; settings: for inhibition at 25 µM: MDA-MB-231, 24 h; outline: as §1
MDA-MB-231 [4] = test: Antimigrative activity in human MDA-MB-231 cells at 25 uM after 24 hrs by inverted microscopic analysis; type: functional; settings: MDA-MB-231, 24 h
Outline: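 Transwell migration of MDA-MB-231 cells, run as for invasion but on 8 µm pore inserts without Matrigel. Each insert held 50,000 cells in DMEM with 25 µM compound and 2% DMSO, with 10% FBS DMEM below. After 24 h at 37 °C, cells were fixed, stained and counted by microscope. Values were normalised to the DMSO vehicle; triplicate.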

Procathepsin L [5] = molecular target: T1, Procathepsin L; test: Inhibition of human liver cathepsin L using Z-FR-AMC as substrate at 10000 nM measured every 15 sec for 5 mins by fluorescence assay
Outline: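 Human liver cathepsin L (1 nM) was pre-incubated 5 min at 25 °C with 10 µM inhibitor or vehicle. Substrate was 50 µM Z-FR-AMC in 100 mM NaOAc pH 5.5 with 1 mM EDTA, 3 mM DTT, 0.01% Brij 35 and 2% DMSO.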
Target sequence in this assay (P07711 114-333 limits assumed): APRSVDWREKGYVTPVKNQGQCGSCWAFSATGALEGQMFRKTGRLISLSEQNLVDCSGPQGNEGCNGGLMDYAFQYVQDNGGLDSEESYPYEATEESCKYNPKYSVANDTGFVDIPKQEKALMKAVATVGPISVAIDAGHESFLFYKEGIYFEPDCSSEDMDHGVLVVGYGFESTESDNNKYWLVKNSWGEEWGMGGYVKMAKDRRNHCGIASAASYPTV

[6] = Antiinvasive activity in human PC3-ML cells at 25 uM after 24 hrs by microscopic analysis; type: functional
Outline: (§2)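 PC-3ML cells, a metastatic PC-3 subline, were seeded in serum-free medium into Matrigel-coated invasion inserts, with 10% FBS medium in the bottom chamber. At 24 h, cells that reached the membrane underside were stained and counted by microscope. Mean and standard error come from 3-5 independent experiments.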

[7] = Antiinvasive activity in human PC3-ML cells at 10 uM after 24 hrs by microscopic analysis; type: functional; outline: as §2
[8] = Antitumor activity against C3H mouse derived mammary cancer cells implanted in CDF1 mouse assessed as time taken for tumors to reach 500 mm'3 at 20 mg/kg, ip administered 5 consecutive days starting either on day of tumor implantation or when tumors reached 200 mm'3 (reference value: 20.1 +/- 0.6 days); type: functional, Cancer cell lines
Outline: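 Female CDF1 mice, 10-14 weeks old, had minced C3H mammary carcinoma tissue (5-10 µl) implanted in the right rear foot. Dosing was 20 mg/kg i.p. at 0.02 ml/g, dissolved in Tween80 and diluted to 10% with saline, given daily for 5 days. Tumour volume was followed daily to find days to reach 500 mm3. Groups had 5-8 mice; mean ±1 S.E.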

Mus musculus = test: Toxicity in C3H mouse derived mammary cancer cells implanted CDF1 mouse assessed as drug tolerability at 20 mg/kg, ip administered 5 consecutive days starting either on day of tumor implantation or when tumors reached 200 mm'3; type: organism-based, Cancer cell lines; settings: in vivo
[9] = Antiinvasive activity in human PC3-ML cells at 1 uM after 24 hrs by microscopic analysis; type: functional; outline: as §2
[10] = Antiinvasive activity in human PC3-ML cells at 5 uM after 24 hrs by microscopic analysis; type: functional; outline: as §2

| Structure (SMILES) | IC50 (Cathepsin B) [µM] | IC50 (Procathepsin L [1]) [µM] | GI50 (HUVEC) [µM] | further results |
| --- | --- | --- | --- | --- |
| NC(=S)N/N=C(\c1cc(Br)cc(C(=O)c2ccccc2F)c1)c1ccccc1F | > 10 | 0.00812 | > 85.9 | inhibition at 10 µM (MDA-MB-231 [2]): 70%; inhibition (MDA-MB-231 [3]): Active; inhibition at 25 µM (MDA-MB-231 [4]): > 50% |
| NC(=S)N/N=C(\c1ccc(O)cc1)c1cccc(C(=O)c2ccc(O)cc2)c1 | > 10 | 0.34 | – | – |
| NC(=S)N/N=C(\c1ccc(Br)cc1)c1cccc(/C(=N/NC(N)=S)c2ccc(Br)cc2)c1 | > 10 | > 10 | – | – |
| NC(=S)N/N=C(\c1ccccc1)c1cccc(C(=O)c2ccccc2)c1 | > 10 | 0.00985 | 53.3 | inhibition at 25 µM [6]: 53%; inhibition at 25 µM (MDA-MB-231 [3]): 30%; inhibition at 10 µM [7]: 37%; inhibition at 25 µM (MDA-MB-231 [4]): 80%; Time [8]: 22.1 days; Activity (Mus musculus): Non-toxic |
| NC(=S)N/N=C(\c1cccc(Br)c1)c1cc(Br)cc(C(=O)c2cccc(Br)c2)c1 | > 10 | 10.3 | – | – |
| NC(=S)N/N=C(\c1ccc(F)cc1)c1cccc(C(=O)c2ccc(F)cc2)c1 | > 10 | 0.0144 | > 126 | inhibition at 1 µM [9]: 59%; inhibition at 10 µM (MDA-MB-231 [2]): 15%; inhibition at 5 µM [10]: 92%; inhibition at 25 µM (MDA-MB-231 [3]): 60%; inhibition at 25 µM (MDA-MB-231 [4]): > 50% |
| Cc1cccc(C(=O)c2cccc(/C(=N/NC(N)=S)c3cccc(C)c3)c2)c1 | > 10 | 0.654 | – | – |
| CC(=O)O[C@H]1C(=O)[C@@]2(C)[C@H]([C@H](OC(=O)c3ccccc3)[C@]3(O)C[C@H](OC(=O)[C@H](O)[C@@H](NC(=O)c4ccccc4)c4ccccc4)C(C)=C1C3(C)C)[C@]1(OC(C)=O)CO[C@@H]1C[C@@H]2O [PACLITAXEL] | – | – | 0.00148 | – |
| NC(=S)N/N=C(\c1ccccc1)c1cc(C(=O)c2ccccc2)cc(C(=O)c2ccccc2)c1 | > 10 | 0.056 | – | – |
| NC(=S)N/N=C(\c1cccc(O)c1)c1cc(Br)cc(C(=O)c2cccc(O)c2)c1 | > 10 | 0.0716 | 13.3 | – |
| COc1cccc2c1C(=O)c1c(O)c3c(c(O)c1C2=O)C[C@@](O)(C(=O)CO)C[C@@H]3O[C@H]1C[C@H](N)[C@H](O)[C@H](C)O1 [DOXORUBICIN] | – | – | 0.0268 | – |
| CC(C)C[C@H](NC(=O)[C@@H]1O[C@H]1C(=O)O)C(=O)NCCCCN=C(N)N | – | – | – | inhibition at 10 µM (MDA-MB-231 [2]): 60% |

Now from value to molecule, other results behind:

| IC50 (Cathepsin B) [µM] | IC50 (Procathepsin L [1]) [µM] | Structure (SMILES) | GI50 (HUVEC) [µM] | further results |
| --- | --- | --- | --- | --- |
| > 10 | 0.0238 | NC(=S)N/N=C(\c1ccccc1)c1cccc(C(O)c2ccccc2)c1 (stereo not given) | – | – |
| > 10 | > 10 | CC(C)Oc1ccc(C(=O)c2cccc(/C(=N/NC(N)=S)c3ccc(OC(C)C)cc3)c2)cc1 | – | – |
| > 10 | 10 | NC(=S)N/N=C(\c1cccc(Br)c1)c1cc(O)cc(C(=O)c2cccc(Br)c2)c1 | – | inhibition (Procathepsin L [5]): 56.9% |
| > 10 | 5.12 | COc1ccc(C(=O)c2cccc(/C(=N/NC(N)=S)c3ccc(OC)cc3)c2)cc1 | – | – |
| > 10 | 1.52 | NC(=S)N/N=C(\c1ccc(Br)cc1)c1cccc(C(=O)c2ccc(Br)cc2)c1 | – | – |
